Laboratory results taken from paper PMC7035113 (Nature, 2020).
Square brackets hold non-standard residues; d marks the D form. Ends that are not written are not given here. Peptide text beside a SMILES is read from it. pT = C[C@@H](OP(=O)(O)O)[C@H](N)C(=O)O

What follows are compounds tested against T1, SA2-SCC1 (Homo sapiens, UniProt O60216+Q8N3U4) (assay: Isothermal titration calorimetry). Settings: ITC, 25°C, one site binding model.
T1 sequence (Q8N3U4 80-1060): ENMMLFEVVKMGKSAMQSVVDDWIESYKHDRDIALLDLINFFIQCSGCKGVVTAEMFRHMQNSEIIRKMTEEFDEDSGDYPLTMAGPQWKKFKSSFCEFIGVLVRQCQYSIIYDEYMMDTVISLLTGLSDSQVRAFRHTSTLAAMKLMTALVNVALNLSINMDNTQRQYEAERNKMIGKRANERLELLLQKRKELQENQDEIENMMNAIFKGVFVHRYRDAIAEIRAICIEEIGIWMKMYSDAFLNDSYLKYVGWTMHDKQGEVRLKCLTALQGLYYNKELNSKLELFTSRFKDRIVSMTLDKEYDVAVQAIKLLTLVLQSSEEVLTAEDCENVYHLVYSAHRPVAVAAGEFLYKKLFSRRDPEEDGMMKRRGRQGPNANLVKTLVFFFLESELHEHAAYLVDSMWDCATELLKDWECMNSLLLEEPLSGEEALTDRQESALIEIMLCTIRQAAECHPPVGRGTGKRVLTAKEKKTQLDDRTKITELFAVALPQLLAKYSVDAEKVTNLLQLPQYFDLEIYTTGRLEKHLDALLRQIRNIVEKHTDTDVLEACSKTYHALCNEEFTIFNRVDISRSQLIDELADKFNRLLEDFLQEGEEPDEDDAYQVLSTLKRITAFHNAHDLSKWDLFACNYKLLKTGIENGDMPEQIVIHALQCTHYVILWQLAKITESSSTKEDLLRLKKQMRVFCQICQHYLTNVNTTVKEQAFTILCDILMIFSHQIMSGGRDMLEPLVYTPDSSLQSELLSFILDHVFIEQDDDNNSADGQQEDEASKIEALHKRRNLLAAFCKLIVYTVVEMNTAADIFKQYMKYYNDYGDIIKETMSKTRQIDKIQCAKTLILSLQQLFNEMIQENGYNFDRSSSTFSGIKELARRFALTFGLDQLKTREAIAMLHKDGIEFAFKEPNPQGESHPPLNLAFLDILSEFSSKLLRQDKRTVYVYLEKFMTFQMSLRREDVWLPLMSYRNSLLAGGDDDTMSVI
T1 sequence (O60216 281-420): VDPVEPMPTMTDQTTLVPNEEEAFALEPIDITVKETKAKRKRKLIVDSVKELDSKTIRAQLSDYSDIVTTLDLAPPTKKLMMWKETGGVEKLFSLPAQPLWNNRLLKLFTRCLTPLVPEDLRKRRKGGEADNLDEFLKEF
Outline: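 Recombinant SA2-SCC1 from E. coli BL21(DE3), purified by Co2+ IMAC, MonoQ and Superdex 200. Protein and peptides were dialysed overnight at 4°C against 20 mM Tris pH 7.7, 150 mM NaCl, 0.5 mM TCEP. 50 μM SA2-SCC1 was placed in the cell and titrated with 500 μM peptide in 16 injections. Data were fitted to a one-site model; titrations were repeated three times.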

Compound | N (binding stoichiometry) | TΔS [kcal/mol] | ΔG [kcal/mol] | ΔH [kcal/mol]
CC(C)C[C@H](NC(=O)[C@H](CC(N)=O)NC(=O)[C@H](Cc1ccccc1)NC(=O)[C@H](CC(N)=O)NC(=O)[C@H](Cc1ccc(O)cc1)NC(=O)[C@H](C)NC(=O)[C@H](CC(=O)O)NC(=O)[C@H](CC(N)=O)NC(=O)[C@@H](N)CO)C(=O)N[C@@H](CCC(=O)O)C(=O)N[C@@H](CCC(=O)O)C(=O)NCC(=O)N[C@H](C(=O)N[C@@H](Cc1c[nH]cn1)C(=O)N[C@@H](CC(C)C)C(=O)N[C@H](C(=O)N1CCC[C@H]1C(=O)N[C@@H](Cc1ccccc1)C(=O)N[C@@H](CCCNC(=N)N)C(=O)O)[C@@H](C)OP(=O)(O)O)C(C)C [Shugoshin 331-349 (pT346), reference compound] (H-SNDAYNFNLEEGVHL[pT]PFR-OH; N-terminus and C-terminus assumed) | 0.89 | -12.30 | -7.69 | -20.00
DVKLEFFGFEDHETGGDEGGSGSSNYKIKYFGFDDLSESED [Wapl 423-463] | 0.62 | -0.54 | -6.11 | -6.66
NYKIKYFGFDDLSESE [Wapl 447-462] | 1.00 | -1.20 | -5.60 | -6.81
SNDAYNFNLEE [Shugoshin 331-341] | 0.83 | -4.02 | -6.64 | -10.67
